We go through four molecules from article PMC2963086 (Analytical biochemistry, 2010).

For data set [1], the target named is Glucose dehydrogenase (GDH). The data set is described as follows: Fluorescence titration. In kind it is binding, Bacillus megaterium. Particulars: read-out: Kd (Binary); GDH binary complex; fluorescence experiments; pH 7.5.
Data set [2] deals with T1, Malate dehydrogenase (MDH) (Sus scrofa, UniProt P00346).
T1 sequence (P00346 25-338): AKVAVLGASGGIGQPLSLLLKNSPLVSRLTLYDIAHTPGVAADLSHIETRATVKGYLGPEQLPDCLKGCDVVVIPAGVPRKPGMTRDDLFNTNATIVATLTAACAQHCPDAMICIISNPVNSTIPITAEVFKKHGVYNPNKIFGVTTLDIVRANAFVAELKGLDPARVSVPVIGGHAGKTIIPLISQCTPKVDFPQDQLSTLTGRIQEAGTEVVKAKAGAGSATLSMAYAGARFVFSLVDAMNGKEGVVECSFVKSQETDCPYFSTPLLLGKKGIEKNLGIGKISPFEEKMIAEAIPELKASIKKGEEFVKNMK
The data set is described as follows: ITC binding of azo-NAD^+ to malate dehydrogenase. It is filed as Porcine heart mitochondria (sus scrofa). Particulars: pH 7.5. In short, it runs like this:
(§1)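 Isothermal titration calorimetry at pH 7.5 with commercial enzymes: Candida boidinii FDH and porcine heart mitochondrial MDH. Titrations of azo-NAD+ with enzyme; for the MDH ternary complex, malate is present. Heats of dilution subtracted from raw heats. Integrated heats fitted to a single-site binding model to give Kd.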

The target in data set [3] is T2, Formate dehydrogenase (FDH) (Candida boidinii, UniProt O13437).
T2 sequence (O13437 1-364): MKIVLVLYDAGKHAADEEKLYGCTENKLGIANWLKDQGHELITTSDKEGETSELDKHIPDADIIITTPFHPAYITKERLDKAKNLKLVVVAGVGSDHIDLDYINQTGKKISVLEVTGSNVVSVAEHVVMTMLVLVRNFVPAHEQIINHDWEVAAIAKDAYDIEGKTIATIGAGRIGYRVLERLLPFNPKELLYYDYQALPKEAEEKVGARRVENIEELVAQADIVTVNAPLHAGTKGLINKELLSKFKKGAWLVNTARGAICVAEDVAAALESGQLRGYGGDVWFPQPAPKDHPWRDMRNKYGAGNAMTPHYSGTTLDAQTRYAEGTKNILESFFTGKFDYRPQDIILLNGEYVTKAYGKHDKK
As to the kind of experiment: ITC binding of azo-NAD^+ to formate dehydrogenase. Particulars: Kd (Binary), FDH binary complex, pH 7.5. In short, it runs like this:
as §1

Data set [4] in a line: Solubility of the solid analog. It is filed as physicochemical. Particulars: phosphate buffer and methanol at room temperature.
The target in data set [5] is T1, Malate dehydrogenase (MDH). As to the kind of experiment: Enzymatic reaction assay, competitive inhibition, initial rates. It is filed as biochemical, Porcine heart mitochondria (sus scrofa).
For data set [6], the system named is Glucose dehydrogenase (GDH). The data set is described as follows: Enzymatic reaction assay, initial rates. In kind it is biochemical, Bacillus megaterium. In short, it runs like this: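 Commercial Bacillus megaterium GDH in a 1 mL UV cuvette with 0.1 M phosphate buffer, pH 7.5, and azo-NAD+ as coenzyme. Initial rates taken over 2 min from the absorbance rise at 340 nm (azo-NADH). Km and kcat obtained by fitting rates against azo-NAD+ concentration to the Michaelis–Menten equation, with Vmax = [E]·kcat.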

Data set [7] deals with T2, Formate dehydrogenase (FDH). As to the kind of experiment: Enzymatic reaction assay, initial rates. In kind it is biochemical.
Data set [8] can be described thus: Stability in phosphate buffer by UV absorbance ratio 260/303 nm. It is filed as physicochemical. Particulars: phosphate buffer pH 7.5, 24 hrs, 25 °C.
The test system of data set [9] is formate dehydrogenase (FDH). Particulars: azide anion with FDH; cited from earlier work.
Data set [10] has as its target T2, Formate dehydrogenase (FDH). Particulars: native NAD^+, cited from earlier work.
Data set [11] addresses T1, Malate dehydrogenase (MDH). Particulars: native NAD^+, 37; cited from earlier work.
Data set [12] has as its system Glucose dehydrogenase (GDH). Particulars: native NAD^+; cited from earlier work.
Substrate in data set [13]: [N-]=[N+]=Nc1ccc[n+]([C@@H]2O[C@H](COP(=O)([O-])OP(=O)(O)OC[C@H]3O[C@@H](n4cnc5c(N)ncnc54)[C@H](O)[C@@H]3O)[C@@H](O)[C@H]2O)c1
The data set is described as follows: Enzymatic reaction assay, initial rates. In kind it is biochemical, Candida boidinii. Particulars: other: FDH, azo-NAD^+ as substrate, 0.1 M phosphate buffer pH 7.5.

Where [14] appears, read: azo-NAD^+ as substrate, 0.1 M phosphate buffer pH 7.5.

“And” between values parts separate entries of the source, which are not always exact repeats. Equal values may be shown once. Read-outs that look alike come from different tables or passages of the source.

As for `[N-]=[N+]=Nc1ccc[n+]([C@@H]2O[C@H](COP(=O)([O-])OP(=O)(O)OC[C@H]3O[C@@H](n4cnc5c(N)ncnc54)[C@H](O)[C@@H]3O)[C@@H](O)[C@H]2O)c1` [azo-NAD^+], the equilibrium dissociation constant (Kd) (in general, the constant that tells how readily two partners part at equilibrium) was determined as 300 µM in data set [1]; 152 µM in [2] (Kd (Binary), MDH binary complex); 70 µM in data set [2] (Kd (Ternary), MDH ternary complex with substrate malate); 63 µM in data set [3]. The solubility entry in [4] is recorded as “soluble”. Further, the affinity in [5] corresponds to a Ki of 83 µM. Moreover, the entries for the “behaviour as substrate or inhibitor” value in data set [5] (MDH), in [6] and in [7] were “competitive inhibitor”, “substrate” and “substrate”, respectively. In addition, in data set [6] (setting [14]), the Km – broadly, the concentration of substrate that gives half-maximal velocity – is 72 µM. The kcat (as a rule, the number of substrate molecules converted per active site and unit of time at saturation) in data set [6] (setting [14]) was determined as 344 s⁻¹. Besides, the “stability (ratio of UV absorbance 260 nm/303 nm unchanged)” value in [8] is “stable”.
Turning to `[N-]=[N+]=[N-]` [azide anion], the binding constant entry in [9] is “nanomolar”.
Regarding `NC(=O)c1ccc[n+]([C@@H]2O[C@H](COP(=O)([O-])OP(=O)(O)OC[C@H]3O[C@@H](n4cnc5c(N)ncnc54)[C@H](O)[C@@H]3O)[C@@H](O)[C@H]2O)c1` [NAD^+, nicotinamide adenine dinucleotide], the kcat in [5] (MDH, native NAD^+, no reference given) was 45 s⁻¹; in [12] it was 390 ^d s^−1. In data set [10] (Candida Boidinii FDH), the “kcat (turnover number)” value was 3.7 s^−1 and 3.7 ^c s^−1. Also, the Michaelis constant (Km) in data set [10] (FDH) was 90 µM; in data set [11] it was 140 µM; in [12], 370 µM.

B1: Formate dehydrogenase (FDH) ([Candida] boidinii) (protein)
chain: T2 sequence (O13437 1-364)
Consider B1, for which, in data set [13], the Km stood at 378 µM and the kcat was determined as 7.5 s⁻¹.
